This is an account of results in the array DNA melting data of Ke et al. (doi:10.1101/2024.01.08.574731).

Data set [1] is described as follows: folding enthalpy; higher = less favourable; fluorescence melt of hairpins on a sequencing array, two-state fit. Conditions: sodium 0.088 M. In a few lines: (§1)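 To match UV melts, fitted temperatures were raised by 9.35 °C. These fits were bootstrapped two-state models that gave melting temperature and folding enthalpy, combined by inverse variance over four replicates. The input was normalised Cy3 fluorescence of library hairpins with annealed Cy3 and quencher oligos on a sequenced MiSeq flow cell, imaged in 50 mM Na-HEPES pH 8.0, 25 mM NaCl in 2.5 °C steps up to 60 °C.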

A short description of data set [2]: melting temperature; fluorescence melt of hairpins on a sequencing array, two-state fit, raised by 9.35 °C to match UV melts. Particulars: sodium 0.088 M. The essentials: as §1

Consider GGACGCGAAAGCGGCTCC ((((((....)))..))), for which the folding enthalpy in data set [1] is -8.87 kcal/mol. The Tm in data set [2] came out at 58 °C.

With GTATTAGGAAACTAATAC (((((((....))))))), the folding enthalpy in data set [1] was -38 kcal/mol. Further, the Tm in data set [2] was 46.3 °C.

With GCGAACGAAAGTTACCGC ((((((....)))..))), the folding enthalpy in data set [1] was -22.1 kcal/mol. Further, the Tm in data set [2] came out at 37.7 °C.

Regarding CGTAATCGGAAACGAACG (((..(((....)))))), in data set [1], the folding enthalpy was -7.75 kcal/mol. Further, the Tm in data set [2] is 20.9 °C.

As to CGGTTGCGGAAACGCCCG (((..(((....)))))), the folding enthalpy in data set [1] is -22.3 kcal/mol. The Tm in data set [2] is 46.5 °C.

On to CGAATGAAAATTCG (((((....))))), for which, in data set [1], the folding enthalpy is -22.5 kcal/mol. In addition, the Tm in data set [2] worked out at 48.1 °C.

Regarding GATTGCGAAAGCACATC ((((((....))).))), the folding enthalpy in data set [1] was -19.3 kcal/mol. In addition, the Tm in data set [2] was determined as 40.1 °C.

On to GTGCGTCGAAAGACACAC (((.(((....))).))), for which the folding enthalpy in data set [1] is -39 kcal/mol. In addition, the Tm in data set [2] was 53.5 °C.

Take GGTTACTCGAAAGAGACC (((..(((....)))))): the folding enthalpy in data set [1] was -11.8 kcal/mol. For the same sequence, in data set [2], the Tm came to 25 °C.

For the sequence GTCTCTGGAAACAGGGAC (((.(((....))).))), the folding enthalpy in data set [1] was -27.4 kcal/mol. In addition, the Tm in data set [2] is 48.9 °C.

Turning to GCTTGCTCGAAAGAGAGC (((..(((....)))))), the folding enthalpy in data set [1] was -21.3 kcal/mol. Besides, the Tm in data set [2] amounted to 49.1 °C.

On to GCCAATCGAAAGATAGGC (((.(((....))).))), for which, in data set [1], the folding enthalpy is -35.6 kcal/mol. For the same sequence, the Tm in data set [2] is 52.1 °C.

As for GATCGGGGGACCGATC ((((((....)))))), in data set [1], the folding enthalpy was -36.2 kcal/mol. Besides, the Tm in data set [2] was found to be 61.9 °C.

As for GGTTAAGGAAACTTAGCC ((.((((....)))).)), in data set [1], the folding enthalpy was -28 kcal/mol. For the same sequence, the Tm in data set [2] was 38.5 °C.

GGTTACGGAAACGTGACC (((.(((....))).))): the folding enthalpy in data set [1] is -36.4 kcal/mol. Also, in data set [2], the Tm was determined as 53.4 °C.

As to GAGGAGACGAAAGTCCTC (((..(((....)))))), the folding enthalpy in data set [1] is -15.5 kcal/mol. The Tm in data set [2] is 40.8 °C.

For GATCACTACCGTGATC ((((((....)))))), in data set [1], the folding enthalpy is -41.2 kcal/mol. In addition, in data set [2], the Tm was 55.3 °C.

Take GATCTTGGAAACAAGGTC ((.((((....)))).)): the folding enthalpy in data set [1] was -33.9 kcal/mol. Moreover, the Tm in data set [2] worked out at 44.2 °C.

On to GTGATCGAAAGATAACAC ((((((....)))..))), for which, in data set [1], the folding enthalpy is -23.6 kcal/mol. In addition, the Tm in data set [2] turned out to be 34.5 °C.

Regarding GCCATGCGAAAGCTGGGC (((..((....))..))), the folding enthalpy in data set [1] was -26.4 kcal/mol. For the same sequence, the Tm in data set [2] was found to be 62.6 °C.

With GAATGCGAAAGCAGGTTC ((((((....)))..))), the folding enthalpy in data set [1] was -8.65 kcal/mol. Moreover, the Tm in data set [2] was 30.4 °C.

Turning to GGTGAGGGAAACCCCACC ((((.((....)).)))), the folding enthalpy in data set [1] was -39.2 kcal/mol. Further, the Tm in data set [2] came to 50.5 °C.

On to GTCTGCGAAAGCAATGAC ((((((....)))..))), for which the folding enthalpy in data set [1] was -16.8 kcal/mol. The Tm in data set [2] is 39.3 °C.

Regarding GTGTCTCGAAAGAGGCAC (((.(((....))).))), the folding enthalpy in data set [1] is -38.5 kcal/mol. Also, the Tm in data set [2] stood at 61.3 °C.

As for GAGAACCGAAAGGTCCTC (((.(((....))).))), the folding enthalpy in data set [1] was -24.6 kcal/mol. Also, the Tm in data set [2] amounted to 46.6 °C.

On to GGAGGCGAAAGCCCTCC ((((((....))).))), for which the folding enthalpy in data set [1] was -18.1 kcal/mol. For the same sequence, in data set [2], the Tm came to 61.1 °C.

GGATCTGCGAAAGCATCC (((..(((....)))))): the folding enthalpy in data set [1] is -14.9 kcal/mol. The Tm in data set [2] was 35.2 °C.

For the sequence GATTTCGGAAACGGAATC ((((.((....)).)))), the folding enthalpy in data set [1] is -38.9 kcal/mol. Moreover, the Tm in data set [2] stood at 45 °C.

With GATACGCGAAAGCGCATC (((.(((....))).))), the folding enthalpy in data set [1] is -20.2 kcal/mol. Also, the Tm in data set [2] worked out at 46.4 °C.

On to GCTGAGCGAAAGCTGTGC ((..(((....)))..)), for which the folding enthalpy in data set [1] is -17.8 kcal/mol. Moreover, the Tm in data set [2] was found to be 45.5 °C.

On to GAATCAGGAAACTGACTC ((.((((....)))).)), for which, in data set [1], the folding enthalpy was -17.3 kcal/mol. Further, the Tm in data set [2] worked out at 28.7 °C.

On to GCAAAGCGAAAGCTACGC ((..(((....)))..)), for which the folding enthalpy in data set [1] is -11 kcal/mol. Also, the Tm in data set [2] worked out at 40.8 °C.

Regarding GTAACTGGAAACAGTTAC (((((((....))))))), the folding enthalpy in data set [1] was -41.6 kcal/mol. Also, in data set [2], the Tm worked out at 56.1 °C.

As to GCCTAGCGAAAGCTAAGC ((.((((....)))).)), the folding enthalpy in data set [1] was -17.1 kcal/mol. For the same sequence, the Tm in data set [2] amounted to 48.9 °C.

In the case of GGGAGACGAAAGTCCCC (((.(((....)))))), in data set [1], the folding enthalpy was -35.5 kcal/mol. Moreover, the Tm in data set [2] came to 56.4 °C.

GATCAACACTTTGATC ((((((....)))))): the folding enthalpy in data set [1] was -37.8 kcal/mol. Further, the Tm in data set [2] was found to be 47.6 °C.

In the case of GATCAACGTTTGATC ((((((...)))))), the folding enthalpy in data set [1] was -26.1 kcal/mol. In addition, the Tm in data set [2] was 40.1 °C.
